Results reported in ChEMBL document CHEMBL1122190, “Mammary tumor inhibiting effect of 3,3'-diacetoxy-alpha, beta-dialkylstilbenes and of related stilbene oxides” (1982).

Assays:
[1] = target: T1, Estrogen receptor (Mus musculus) (UniProt O08537+P19785); experiment: Uterotrophic activity in mice at 10 ug dose; format: functional, tissue-based; conditions: Uterus
Procedure, shortened: (§1)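 Dorfman uterine weight test in immature female NMRI mice, ten per group, 20 days old and 10-12 g at start. Compounds were given in olive oil sc once daily for 3 days. Mice were killed 24 h after the last injection, and uteri were removed, dried at 100 °C for 24 h and weighed.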

[2] = target: T1, Estrogen receptor (Mus musculus); experiment: Uterotrophic activity in mice at 1 ug dose; format: functional, tissue-based; conditions: Uterus; procedure, shortened: as §1
[3] = target: T1, Estrogen receptor (Mus musculus); experiment: Uterotrophic activity in mice at 500 ug dose; format: functional, tissue-based; conditions: Uterus
Procedure, shortened: (§2)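 Dorfman uterine weight test in immature female NMRI mice (20 days old at start, 10-12 g; ten per group). Compound given sc daily in olive oil for 3 days. Animals killed 24 h after last injection; uteri removed, dried at 100 °C for 24 h and weighed.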

[4] = target: T1, Estrogen receptor (Mus musculus); experiment: Uterotrophic activity in mice at 50 ug dose; format: functional, tissue-based; conditions: Uterus; procedure, shortened: as §2
[5] = target: T1, Estrogen receptor (Mus musculus); experiment: Antiuterotrophic activity in mice at 100 ug dose; format: functional; procedure, shortened: as §1
[6] = target: T1, Estrogen receptor (Mus musculus); experiment: Antiuterotrophic activity in mice at 50 ug dose; format: functional; procedure, shortened: as §1
[7] = target: T1, Estrogen receptor (Mus musculus); experiment: Antiuterotrophic activity in mice at 5 ug dose; format: functional; procedure, shortened: as §1
[8] = target: T1, Estrogen receptor (Mus musculus); experiment: Uterotrophic activity in mice at 100 ug dose; format: functional, tissue-based; conditions: Uterus; procedure, shortened: as §1
[9] = target: T1, Estrogen receptor (Mus musculus); experiment: Percent inhibition of estrone-stimulated uterine growth in immature mouse at 100 ug dose; format: functional; procedure, shortened: as §1
[10] = target: T1, Estrogen receptor (Mus musculus); experiment: Percent inhibition of estrone-stimulated uterine growth in immature mouse at 5 ug dose; format: functional; procedure, shortened: as §1
Mus musculus [11] = experiment: Effect on estrogen and progesterone receptors positive hormone-dependent postmenopausal human mammary carcinoma tumor growth in nude mice at 2.6 mg/kg/day; format: functional
Procedure, shortened: (§3)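 Nude mice carried serially transplanted hormone-dependent human mammary carcinoma. Compounds in olive oil were given sc 6 times a week for 4-5 weeks. Two tumor diameters were measured weekly, and size at treatment start was set as 1. Tumor size was averaged after 5 weeks of therapy.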

[12] = target: T1, Estrogen receptor (Mus musculus); experiment: Percent inhibition of estrone-stimulated uterine growth in immature mouse at 50 ug dose; format: functional; procedure, shortened: as §1
[13] = test system: Estrogen receptor (Bos taurus); experiment: In vitro relative binding affinity for Estrogen receptor compared to [3H]estradiol
[14] = target: T1, Estrogen receptor (Mus musculus); experiment: Uterotrophic activity in mice at 1000 ug dose; format: functional, tissue-based; conditions: Uterus; procedure, shortened: as §2
Mus musculus [15] = experiment: Effect on estrogen and progesterone receptors positive hormone-dependent postmenopausal human mammary carcinoma tumor growth in nude mice at 3.0 mg/kg/day; format: functional; procedure, shortened: as §3
[16] = target: T1, Estrogen receptor (Mus musculus); experiment: Antiuterotrophic activity in mice at 2.5 ug dose; format: functional; procedure, shortened: as §1
[17] = target: T1, Estrogen receptor (Mus musculus); experiment: Antiuterotrophic activity in mice at 25 ug dose; format: functional; procedure, shortened: as §1
[18] = target: T1, Estrogen receptor (Mus musculus); experiment: Percent inhibition of estrone-stimulated uterine growth in immature mouse at 2.5 ug dose; format: functional; procedure, shortened: as §1
[19] = target: T1, Estrogen receptor (Mus musculus); experiment: Percent inhibition of estrone-stimulated uterine growth in immature mouse at 25 ug dose; format: functional; procedure, shortened: as §1
Mus musculus [20] = experiment: Effect on estrogen and progesterone receptors positive hormone-dependent postmenopausal human mammary carcinoma tumor growth in nude mice at 1.0 mg/kg/day dose; format: functional; procedure, shortened: as §3
Mus musculus [21] = experiment: Effect on estrogen and progesterone receptors positive hormone-dependent postmenopausal human mammary carcinoma tumor growth in nude mice at 2.0 mg/kg/day; format: functional; procedure, shortened: as §3
Rattus norvegicus [22] = experiment: Effect on DMBA-induced hormone-dependent mammary carcinoma tumor growth in rats at 2.0 mg/kg/day; format: functional
Procedure, shortened: (§4)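 Female Sprague-Dawley rats received a single 20 mg DMBA dose by gastric intubation at 50 days of age. About 4 weeks later, rats bearing at least one tumor >140 mm² were grouped in tens. Compounds in olive oil were given sc 6 times a week for 28 days. Tumor area (length × width) was measured twice weekly.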

Rattus norvegicus [23] = experiment: Effect on DMBA-induced hormone-dependent mammary carcinoma tumor growth in rats at 4.0 mg/kg/day; format: functional; procedure, shortened: as §4
Rattus norvegicus [24] = experiment: Effect on DMBA-induced hormone-dependent mammary carcinoma tumor growth in rats at 1.0 mg/kg/day (initial tumor number); format: functional; procedure, shortened: as §4
Rattus norvegicus [25] = experiment: Effect on DMBA-induced hormone-dependent mammary carcinoma tumor number in rats at 1.0 mg/kg/day; format: functional; procedure, shortened: as §4
Rattus norvegicus [26] = experiment: Effect on DMBA-induced hormone-dependent mammary carcinoma tumor number in rats at 2.0 mg/kg/day; format: functional; procedure, shortened: as §4
Rattus norvegicus [27] = experiment: Effect on DMBA-induced hormone-dependent mammary carcinoma tumor growth in rats at 4.0 mg/kg/day (initial tumor number); format: functional; procedure, shortened: as §4
Rattus norvegicus [28] = experiment: Effect on DMBA-induced hormone-dependent mammary carcinoma tumor number in rats at 4.0 mg/kg/day; format: functional; procedure, shortened: as §4
Rattus norvegicus [29] = experiment: Percent remission of DMBA-induced hormone-dependent mammary carcinoma in rats at 1.0 mg/kg/day; format: functional; procedure, shortened: as §4
Rattus norvegicus [30] = experiment: Percent unchanged DMBA-induced hormone-dependent mammary carcinoma in rats at 1.0 mg/kg/day; format: functional; procedure, shortened: as §4
Rattus norvegicus [31] = experiment: Percent partial remission of DMBA-induced hormone-dependent mammary carcinoma in rats at 1.0 mg/kg/day; format: functional; procedure, shortened: as §4
Rattus norvegicus [32] = experiment: Percent progression of DMBA-induced hormone-dependent mammary carcinoma in rats at 1.0 mg/kg/day; format: functional; procedure, shortened: as §4
Rattus norvegicus [33] = experiment: Percent remission of DMBA-induced hormone-dependent mammary carcinoma in rats at 2.0 mg/kg/day; format: functional; procedure, shortened: as §4
Rattus norvegicus [34] = experiment: Percent unchanged DMBA-induced hormone-dependent mammary carcinoma in rats at 2.0 mg/kg/day; format: functional; procedure, shortened: as §4
Rattus norvegicus [35] = experiment: Percent partial remission of DMBA-induced hormone-dependent mammary carcinoma in rats at 2.0 mg/kg/day; format: functional; procedure, shortened: as §4
Rattus norvegicus [36] = experiment: Percent progression of DMBA-induced hormone-dependent mammary carcinoma in rats at 2.0 mg/kg/day; format: functional; procedure, shortened: as §4
Rattus norvegicus [37] = experiment: Percent remission of DMBA-induced hormone-dependent mammary carcinoma in rats at 4.0 mg/kg/day; format: functional; procedure, shortened: as §4
Rattus norvegicus [38] = experiment: Percent unchanged DMBA-induced hormone-dependent mammary carcinoma in rats at 4.0 mg/kg/day; format: functional; procedure, shortened: as §4
Rattus norvegicus [39] = experiment: Percent partial remission of DMBA-induced hormone-dependent mammary carcinoma in rats at 4.0 mg/kg/day; format: functional; procedure, shortened: as §4
Rattus norvegicus [40] = experiment: Percent progression of DMBA-induced hormone-dependent mammary carcinoma in rats at 4.0 mg/kg/day; format: functional; procedure, shortened: as §4
Rattus norvegicus [41] = experiment: Effect on DMBA-induced hormone-dependent mammary carcinoma tumor growth in rats at 1.0 mg/kg/day; format: functional; procedure, shortened: as §4
Rattus norvegicus [42] = experiment: Effect on DMBA-induced hormone-dependent mammary carcinoma tumor growth in rats at 2.0 mg/kg/day (number of tumors at test beginning)

T1 sequence (O08537 whole entry, looked up): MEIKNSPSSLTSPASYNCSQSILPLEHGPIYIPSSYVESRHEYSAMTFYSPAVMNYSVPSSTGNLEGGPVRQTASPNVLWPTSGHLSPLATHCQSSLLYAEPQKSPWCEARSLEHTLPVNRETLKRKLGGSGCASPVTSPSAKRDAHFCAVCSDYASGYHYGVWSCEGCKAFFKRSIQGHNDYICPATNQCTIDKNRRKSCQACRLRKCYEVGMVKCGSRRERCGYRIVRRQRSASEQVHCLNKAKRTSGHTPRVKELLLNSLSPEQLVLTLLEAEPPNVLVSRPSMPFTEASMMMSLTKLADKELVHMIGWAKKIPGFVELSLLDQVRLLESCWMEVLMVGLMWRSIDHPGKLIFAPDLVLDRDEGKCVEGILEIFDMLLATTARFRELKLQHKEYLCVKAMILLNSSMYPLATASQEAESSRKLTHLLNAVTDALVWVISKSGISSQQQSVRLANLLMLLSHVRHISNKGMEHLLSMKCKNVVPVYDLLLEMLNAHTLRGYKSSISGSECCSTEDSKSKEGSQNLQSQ
T1 sequence (P19785 whole entry, looked up): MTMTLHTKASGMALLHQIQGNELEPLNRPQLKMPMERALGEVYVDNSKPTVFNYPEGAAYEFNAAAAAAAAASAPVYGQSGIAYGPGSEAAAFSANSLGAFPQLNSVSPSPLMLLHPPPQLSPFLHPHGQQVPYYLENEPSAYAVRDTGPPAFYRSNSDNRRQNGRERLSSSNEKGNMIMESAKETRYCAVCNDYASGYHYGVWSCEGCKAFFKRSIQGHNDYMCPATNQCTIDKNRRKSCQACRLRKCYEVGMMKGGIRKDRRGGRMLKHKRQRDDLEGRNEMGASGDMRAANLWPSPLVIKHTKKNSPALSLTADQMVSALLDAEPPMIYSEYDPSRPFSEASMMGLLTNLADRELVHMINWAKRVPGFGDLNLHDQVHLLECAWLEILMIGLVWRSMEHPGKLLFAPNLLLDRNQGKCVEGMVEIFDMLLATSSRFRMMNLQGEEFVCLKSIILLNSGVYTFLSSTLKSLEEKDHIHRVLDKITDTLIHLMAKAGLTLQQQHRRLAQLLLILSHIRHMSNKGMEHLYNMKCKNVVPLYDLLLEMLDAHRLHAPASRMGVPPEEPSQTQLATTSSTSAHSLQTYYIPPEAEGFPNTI

## CCC1(c2cccc(OC(C)=O)c2)OC1(CC)c1cccc(OC(C)=O)c1 (stereo unspecified)
[1]
  Effect: 30.3
[2]
  Effect: 22.2
[3]
  Effect: 38.6
[4]
  Effect: 33.4
[5]
  Effect: 43.7
[6]
  Effect: 36.4
[7]
  Effect: 33.2
[8]
  Effect: 36.2
[9]
  inhibition: 0%
[10]
  inhibition: 33.5%
Mus musculus [11]
  Tumor size: 2.38
[12]
  inhibition: 22.6%
[13]
  RBA: 4.2%

## CCCCC1(c2cccc(OC(C)=O)c2)OC1(CCCC)c1cccc(OC(C)=O)c1 (stereo unspecified)
[1]
  Effect: 19.8
[5]
  Effect: 42.4
[6]
  Effect: 42
[7]
  Effect: 32.4
[14]
  Effect: 35.5
[8]
  Effect: 34.3
[9]
  inhibition: 0.4%
[10]
  inhibition: 38.8%
Mus musculus [15]
  Tumor size: 3.37
[12]
  inhibition: 2.2%
[13]
  RBA: 0.8%

## CC/C(=C(/CC)c1cccc(O)c1)c1cccc(O)c1
[16]
  Effect: 38.3
[17]
  Effect: 29.9
[6]
  Effect: 29.1
[7]
  Effect: 28.1
[18]
  inhibition: 18.7%
[19]
  inhibition: 42.8%
[10]
  inhibition: 48%
Mus musculus [20]
  Tumor size: 2.78
Mus musculus [21]
  Tumor size: 1.76
Rattus norvegicus [22]
  Change: 2%
Rattus norvegicus [23]
  Change: -26%
Rattus norvegicus [24]
  No. of tumors: 32
Rattus norvegicus [25]
  No. of tumors: 34
Rattus norvegicus [26]
  No. of tumors: 21
Rattus norvegicus [27]
  No. of tumors: 37
Rattus norvegicus [28]
  No. of tumors: 17
Rattus norvegicus [29]
  Tumors: 15%
Rattus norvegicus [30]
  Tumors: 38%
Rattus norvegicus [31]
  Tumors: 23%
Rattus norvegicus [32]
  Tumors: 24%
Rattus norvegicus [33]
  Tumors: 25%
Rattus norvegicus [34]
  Tumors: 32%
Rattus norvegicus [35]
  Tumors: 26%
Rattus norvegicus [36]
  Tumors: 17%
Rattus norvegicus [37]
  Tumors: 27%
Rattus norvegicus [38]
  Tumors: 32%
Rattus norvegicus [39]
  Tumors: 22%
Rattus norvegicus [40]
  Tumors: 19%
Rattus norvegicus [41]
  Tumors: 40%
[12]
  inhibition: 45.1%
[13]
  RBA: 3.2%
Rattus norvegicus [42]
  Number of tumors at test beginning: 32
